The results in this text go back to ChEMBL document CHEMBL3407374, “Synthesis of structural analogues of hexadecylphosphocholine and their antineoplastic, antimicrobial and amoebicidal activity” (Eur J Med Chem, 2015).

One series concerns Staphylococcus aureus. The series is described as follows: Antimicrobial activity against Staphylococcus aureus ATCC 29/58 assessed as prevention of colony formation after 24 hrs by spectrophotometry. Type of series: functional. Conditions: ATCC 29/58, 24 h. An outline of the steps:
(§1)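 Bacteria grown 24 h on blood agar, Candida on Sabouraud agar; suspensions in physiological solution (pH 7.2), 5 × 10⁷ CFU/ml bacteria, 5 × 10⁵ CFU/ml Candida. […] suspension added to aqueous compound solution plus double-strength peptone broth (bacteria) or Sabouraud medium (Candida). Incubated 24 h at 37 °C in 96-well plates, then subcultured on agar 24 h at 37 °C.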

A short description of series [1]: Cytotoxicity against human lymphocytes assessed as growth inhibition at 500 uM after 24 hrs by MTS method. To be noted: for inhibition at 24 h, 500 µM: human lymphocytes, read-out: GI; for growth inhibition (GI): lymphocyte, 24 h, 500 µM. Type of series: cell-based, Lymphocyte. Background: Tetrazolium assays rely on reduction of a dye to a coloured formazan, in cell work by metabolically active cells.

A further series has as its system MCF7. In words: Cytotoxicity against human MCF7 cells after 24 hrs by MTT method. The series is classed as functional, cell-based. To be noted: MCF7, 24 h. An outline of the steps: (§2)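 MCF-7 grown in MEM with NEA, FCS, glutamine; A2780 in RPMI-1640 with FCS, glutamine; 37 °C, 5% CO₂, trypsin-EDTA passaging. Seeded 20 000 cells/well, treated after about 20 h; 24-h exposure. MTT read-out, formazan dissolved in DMSO, read at 492/520 nm. IC50 from log inhibitor versus normalized response sigmoidal fit.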

Another series relates to THP-1. In words: Cytotoxicity against human THP1 cells after 24 hrs by MTS method. The series is classed as functional, cell-based. To be noted: THP-1, 24 h. An outline of the steps: (§3)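 THP-1 and HUT-78 grown in suspension in RPMI-1640 with FCS, glutamine, penicillin-streptomycin, NEA, 2-sulfanylethanol, sodium pyruvate; 37 °C, 5% CO₂; passaged by centrifugation. 24-h exposure; MTS read-out (water-soluble formazan) at 492/520 nm. IC50 from log inhibitor versus normalized response sigmoidal fit.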

The next series concerns Acanthamoeba lugdunensis. The series is described as follows: Antiprotozoal activity against Acanthamoeba lugdunensis trophozoites assessed as viability after 1 to 48 hrs by trypan blue exclusion assay. The series is classed as functional. An outline of the steps: (§4)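 Trophozoites axenized from 2-day monoxenic agar cultures via BCS then PYG media with antibiotics, then cultured antibiotic-free in PYG. 2 × 10⁵ cells/ml suspension mixed 1:1 with medium holding compound; final […]. Survivors counted by haemocytometer with trypan blue at 1, 24, 48 h; eradication confirmed by 14-day PYG regrowth; MTC = lowest concentration giving 100% eradication.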

For a further series, the system named is Candida albicans. In words: Antimicrobial activity against Candida albicans ATCC 8186 assessed as prevention of colony formation after 24 hrs by spectrophotometry. The series is classed as functional. Conditions: ATCC 8186, 24 h. Summed up:
as §1

Series [2] relates to Acanthamoeba quina. The series is described as follows: Ratio of miltefosine MTC to compound MTC for Acanthamoeba quina trophozoites assessed as viability after 1 to 48 hrs by trypan blue exclusion assay. The series is classed as functional.
Series [3] deals with Acanthamoeba quina. In words: Antiprotozoal activity against Acanthamoeba quina trophozoites assessed as viability after 1 to 48 hrs by trypan blue exclusion assay. Type of series: functional. Summed up: as §4
A short description of series [4]: Solubility of the compound in water. The series is classed as physicochemical. To be noted: buffer.
The next series concerns A2780. The series is described as follows: Cytotoxicity against human A2780 cells after 24 hrs by MTT method. Type of series: functional, cell-based. Conditions: A2780, 24 h. An outline of the steps: as §2
Another series relates to Escherichia coli. The series is described as follows: Antimicrobial activity against Escherichia coli ATCC 377/79 assessed as prevention of colony formation after 24 hrs by spectrophotometry. The series is classed as functional. Conditions: ATCC 377/79, 24 h. Summed up:
as §1

Another series relates to HuT78. In words: Cytotoxicity against human HUT78 cells after 24 hrs by MTS method. Conditions: HuT78, 24 h. The series is classed as functional, cell-based. An outline of the steps:
as §3

Series [5] can be described thus: Critical micelle concentration of the compound. The series is classed as ADME.

The structures appear in SMILES notation. pIC50: −log10 of the molar value. In brackets after ≈: the same amount, converted by molar mass. Where only a bound is given, the exact number is not on record here.

As a reminder, the MIC is the lowest concentration that inhibits growth of the organism. What is called pIC50 is −log10 of the IC50, conventionally taken in molar units. As for `CCCCCCCCCCCCCCC[N+](C)(C)CCOP(=O)([O-])OCC`, the figures for the MIC in the series on Staphylococcus aureus, in the series on Candida albicans and with Escherichia coli were above 1000 µM, 21.1 µM (≈ 8.62 µg/mL) and above 1000 µM, respectively. Besides, in series [1], the inhibition at 24 h, 500 µM came to 10%. The negative logarithm of the IC50 (pIC50) with MCF7 is 4.84; in the series with THP-1, 4.52; in the series with A2780 it was 5.13; with HuT78 it was 4.45. Further, the MTC in the series on Acanthamoeba lugdunensis and with Acanthamoeba quina [3] was 62.5 µM each time. For the same compound, the Ratio in the series on Acanthamoeba quina [2] worked out at 2. Moreover, in [4], the solubility result is recorded as “soluble”.
With `CCCCCCCCCCCCCC[N+](C)(C)CCOP(=O)([O-])OCCC`, the MIC is above 1000 µM in the series on Staphylococcus aureus, 86.3 µM (≈ 35.2 µg/mL) in the series on Candida albicans and above 1000 µM in the series on Escherichia coli. For the same compound, the inhibition at 24 h, 500 µM in series [1] was 12%. In addition, the pIC50 with MCF7 is 4.68; in the series with THP-1, 4.53; in the series with A2780 it was 5.03; in the series on HuT78, 4.54. The MTC in the series with Acanthamoeba lugdunensis and with Acanthamoeba quina [3] was 125 µM in each case. Also, in series [4], the solubility result is reported as “soluble”.
On to `CCCCCCCCCCCC[N+](C)(C)CCOP(=O)([O-])OCCCCC`, for which the figures for the MIC with Staphylococcus aureus, with Candida albicans and in the series on Escherichia coli were above 1000 µM, 352 µM (≈ 144 µg/mL) and above 1000 µM, respectively. The pIC50 in the series with MCF7 is 4.59; in the series with THP-1 it was 4.15; with A2780, 4.74; in the series with HuT78, 4.17. Further, the MTC in the series with Acanthamoeba lugdunensis and in the series on Acanthamoeba quina [3] was 125 µM each time. The solubility result in series [4] is “soluble”.
As for `CCCCCCCCCCC[N+](C)(C)CCOP(=O)([O-])OCCCCCC`, the MIC with Staphylococcus aureus is above 1000 µM; in the series with Candida albicans, 360 µM (≈ 147 µg/mL); in the series with Escherichia coli it was above 1000 µM. The negative logarithm of the IC50 (pIC50) with MCF7 is 4.19; with THP-1, 4.51; in the series on A2780, 4.59; in the series with HuT78 it was 4.02. Also, the MTC with Acanthamoeba lugdunensis was determined as 62.5 µM; in the series on Acanthamoeba quina [3], 125 µM. Moreover, the solubility result in [4] is recorded as “soluble”.
Take `CCCCCCCCCC[N+](C)(C)CCOP(=O)([O-])OCCCCCCC`: the minimal inhibitory concentration (MIC) is above 1000 µM in the series on Staphylococcus aureus, 352 µM (≈ 144 µg/mL) in the series with Candida albicans and above 1000 µM with Escherichia coli. In addition, in series [1], the “growth inhibition (GI)” value is recorded as “Non-toxic”. The negative logarithm of the IC50 (pIC50) with MCF7 was 4.58; in the series with THP-1, 3.19; in the series on A2780, 5.33; in the series with HuT78 it was 3.36. The MTC in the series with Acanthamoeba lugdunensis and with Acanthamoeba quina [3] was 125 µM in each case. Also, the solubility entry in [4] was “soluble”.
With `CCCCCCCCC[N+](C)(C)CCOP(=O)([O-])OCCCCCCCC`, the figures for the MIC in the series with Staphylococcus aureus, in the series with Candida albicans and with Escherichia coli were above 1000 µM, 367 µM (≈ 150 µg/mL) and above 1000 µM, respectively. The “growth inhibition (GI)” value in series [1] is “Non-toxic”. In addition, the pIC50 with MCF7 is 4.72; with THP-1 it was 3.26; in the series with A2780 it was 5.36; with HuT78 it was 3.55. Besides, the MTC in the series with Acanthamoeba lugdunensis and in the series on Acanthamoeba quina [3] was 125 µM throughout. Also, the solubility entry in series [4] is “soluble”.
Take `CCCCCCCCCOP(=O)([O-])OCC[N+](C)(C)CCCCCCCC`: the MIC in the series with Staphylococcus aureus is above 1000 µM; in the series with Candida albicans, 734 µM (≈ 299 µg/mL); with Escherichia coli it was above 1000 µM. Further, the “growth inhibition (GI)” value in series [1] was “Non-toxic”. Also, the negative-log IC50 (pIC50) is 4.47 in the series with MCF7, 3.77 in the series with THP-1, 5.14 with A2780 and 3.84 in the series with HuT78. The MTC in the series on Acanthamoeba lugdunensis and in the series with Acanthamoeba quina [3] was 250 µM throughout. Moreover, the solubility result in [4] is on record as “soluble”.
`CCCCCCCCCCOP(=O)([O-])OCC[N+](C)(C)CCCCCCC`: the MIC with Staphylococcus aureus is above 1000 µM; in the series with Candida albicans, 180 µM (≈ 73.3 µg/mL); in the series on Escherichia coli, above 1000 µM. For the same compound, the pIC50 is 4.21 with MCF7, 3.99 in the series with THP-1, 4.46 in the series with A2780 and 4.28 in the series with HuT78. Also, the MTC with Acanthamoeba lugdunensis and in the series with Acanthamoeba quina [3] was 250 µM in each case. Further, the solubility result in series [4] was “soluble”.
`CCCCCCCCCCCOP(=O)([O-])OCC[N+](C)(C)CCCCCC`: the MIC in the series with Staphylococcus aureus was above 1000 µM; in the series on Candida albicans it was 188 µM (≈ 76.4 µg/mL); in the series on Escherichia coli it was above 1000 µM. The pIC50 in the series on MCF7 was 3.95; in the series on THP-1, 4.04; with A2780, 4.72; in the series on HuT78, 4.08. The MTC is 125 µM with Acanthamoeba lugdunensis and 250 µM in the series on Acanthamoeba quina [3]. Moreover, in [4], the solubility entry is recorded as “soluble”.
With `CCCCCCCCCCCCOP(=O)([O-])OCC[N+](C)(C)CCCCC`, the minimal inhibitory concentration (MIC) is above 1000 µM in the series on Staphylococcus aureus, 184 µM (≈ 74.8 µg/mL) in the series on Candida albicans and above 1000 µM with Escherichia coli. Further, the pIC50 with MCF7 was 4.18; in the series on THP-1, 4.03; with A2780 it was 4.61; in the series on HuT78, 4.26. Further, the MTC with Acanthamoeba lugdunensis and with Acanthamoeba quina [3] was 125 µM each time. Also, the solubility entry in series [4] is “soluble”.
Consider `CCCCCCCCCCCCCCOP(=O)([O-])OCC[N+](C)(C)CCC`, for which the results for the MIC with Staphylococcus aureus, in the series on Candida albicans and in the series on Escherichia coli were above 1000 µM, 11.7 µM (≈ 4.77 µg/mL) and above 1000 µM, respectively. The negative-log IC50 (pIC50) with MCF7 was 4.30; in the series with THP-1, 3.90; with A2780 it was 4.54; in the series on HuT78, 4.29. Also, the MTC in the series with Acanthamoeba lugdunensis and with Acanthamoeba quina [3] was 125 µM throughout. The solubility entry in [4] is given as “soluble”.
As for `CCCCCCCCCCCCCCCOP(=O)([O-])OCC[N+](C)(C)CC`, the minimal inhibitory concentration (MIC) in the series with Staphylococcus aureus is above 1000 µM; in the series on Candida albicans it was 2.93 µM (≈ 1.19 µg/mL); in the series with Escherichia coli, above 1000 µM. Further, the pIC50 with MCF7 is 4.36; in the series with THP-1 it was 4.01; in the series on A2780 it was 5.00; in the series with HuT78, 4.20. Besides, the MTC in the series with Acanthamoeba lugdunensis and with Acanthamoeba quina [3] was 125 µM throughout. In addition, in [4], the solubility result is given as “soluble”.
In the case of `CCCCCCCCOP(=O)([O-])OCC[N+](C)(C)CCCCCCCC`, in series [5], the CMC is listed as 1 mmol/dm3.
Consider `CCCCCCCCCCCCCCCCOP(=O)([O-])OCC[N+](C)(C)C` [MILTEFOSINE], for which the MIC is 11.5 µM (≈ 4.69 µg/mL) in the series on Staphylococcus aureus, 2.87 µM (≈ 1.17 µg/mL) with Candida albicans and above 1000 µM in the series on Escherichia coli. Further, the negative logarithm of the IC50 (pIC50) in the series on MCF7 was 4.45; with THP-1 it was 4.09; in the series with A2780, 5.05; in the series with HuT78 it was 4.17. Also, the MTC in the series with Acanthamoeba lugdunensis was 250 µM; in the series with Acanthamoeba quina [3], 125 µM. Also, the CMC in series [5] was determined as 1.25 umol/dm3.
